Common to all, as to assay type: functional
The test system of one assay is Ascobolus stercorarius. Briefly: Antifungal activity against Ascobolus furfuraceus NRRL 6460 assessed as reduction in radial growth rate at 50 ug/disk by centerpoint inoculation disk assay.
A further assay deals with Sordaria fimicola. As to the kind of experiment: Antifungal activity against Sordaria fimicola NRRL 6459 assessed as reduction in radial growth rate at 150 ug/disk by centerpoint inoculation disk assay.
The subject of the next assay is Bacillus subtilis. As to the kind of experiment: Antibacterial activity against Bacillus subtilis ATCC 6051 at 150 ug/disk by standard disk assay. Conditions: for zone of inhibition at 150 µg/disc: read-out: IZ. In outline: (§1)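 Standard disc assay with 150 µg of compound loaded per disc. Activity is read as the zone of inhibition around the disc, in mm.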
The test system of the next assay is Candida albicans. As to the kind of experiment: Antifungal activity against Candida albicans ATCC 14053 at 150 ug/disk by standard disk assay. The conditions noted are these: read-out: IZ. In outline:
as §1

Calls of active or inactive are those of the source. The rule behind the calls is not given here.

Regarding `CC1=C(/C=C/CCCCCC(C)O)COC1=O` (configuration not stated) [APPENOLIDE B], the result in the assay with Ascobolus stercorarius and in the assay on Sordaria fimicola was Active. The zone of inhibition at 150 µg/disc in the assay with Bacillus subtilis worked out at 8 mm; with Candida albicans, 12 mm.

Take `CC(=O)CCCCC/C=C/C1=C(C)C(=O)OC1` [APPENOLIDE A]: the Activity in the assay with Ascobolus stercorarius is given as 26%; in the assay with Sordaria fimicola it was 54%. Besides, in the assay with Bacillus subtilis, the result was inactive. The zone of inhibition at 150 µg/disc with Candida albicans worked out at 12 mm.

Regarding `CCC(O)CCCC/C=C/C1=C(C)C(=O)OC1` (configuration not stated) [APPENOLIDE C], the outcome in the assay with Ascobolus stercorarius and in the assay on Sordaria fimicola was Active. For the same compound, the zone of inhibition at 150 µg/disc was 8 mm in the assay with Bacillus subtilis and 12 mm in the assay on Candida albicans.

The values are drawn from ChEMBL document CHEMBL1147345, “Appenolides A-C: three new antifungal furanones from the coprophilous fungus Podospora appendiculata” (1993).
